Experiment [1] concerns the target T1, GABA-A receptor; alpha-5/beta-3/gamma-2 (Homo sapiens, UniProt P18507+P28472+P31644).
T1 sequence (P18507 whole entry): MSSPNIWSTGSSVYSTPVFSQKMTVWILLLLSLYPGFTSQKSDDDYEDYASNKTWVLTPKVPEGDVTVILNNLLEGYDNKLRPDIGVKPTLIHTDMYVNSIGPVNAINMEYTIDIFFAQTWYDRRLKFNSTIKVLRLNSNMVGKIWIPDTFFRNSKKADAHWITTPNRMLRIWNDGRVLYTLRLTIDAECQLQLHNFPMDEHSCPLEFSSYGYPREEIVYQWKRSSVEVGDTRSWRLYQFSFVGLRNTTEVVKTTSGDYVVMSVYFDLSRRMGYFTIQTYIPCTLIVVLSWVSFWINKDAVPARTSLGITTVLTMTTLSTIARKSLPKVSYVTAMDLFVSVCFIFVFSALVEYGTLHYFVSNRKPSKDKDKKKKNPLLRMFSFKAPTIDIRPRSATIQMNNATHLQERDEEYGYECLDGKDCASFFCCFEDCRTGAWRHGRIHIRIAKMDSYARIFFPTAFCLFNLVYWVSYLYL
T1 sequence (P28472 whole entry): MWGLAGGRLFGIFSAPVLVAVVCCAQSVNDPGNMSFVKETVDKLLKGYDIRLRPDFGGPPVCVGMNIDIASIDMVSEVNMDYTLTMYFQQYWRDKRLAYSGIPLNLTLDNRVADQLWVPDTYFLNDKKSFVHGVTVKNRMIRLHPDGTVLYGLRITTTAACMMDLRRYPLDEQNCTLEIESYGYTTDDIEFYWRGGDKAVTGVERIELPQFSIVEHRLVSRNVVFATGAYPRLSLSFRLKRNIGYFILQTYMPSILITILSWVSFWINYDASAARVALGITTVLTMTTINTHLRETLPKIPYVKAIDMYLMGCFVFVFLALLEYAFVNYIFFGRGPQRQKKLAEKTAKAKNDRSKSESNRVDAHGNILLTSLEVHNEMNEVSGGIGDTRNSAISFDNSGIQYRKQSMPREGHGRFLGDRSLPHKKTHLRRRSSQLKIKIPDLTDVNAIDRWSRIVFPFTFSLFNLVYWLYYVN
T1 sequence (P31644 whole entry): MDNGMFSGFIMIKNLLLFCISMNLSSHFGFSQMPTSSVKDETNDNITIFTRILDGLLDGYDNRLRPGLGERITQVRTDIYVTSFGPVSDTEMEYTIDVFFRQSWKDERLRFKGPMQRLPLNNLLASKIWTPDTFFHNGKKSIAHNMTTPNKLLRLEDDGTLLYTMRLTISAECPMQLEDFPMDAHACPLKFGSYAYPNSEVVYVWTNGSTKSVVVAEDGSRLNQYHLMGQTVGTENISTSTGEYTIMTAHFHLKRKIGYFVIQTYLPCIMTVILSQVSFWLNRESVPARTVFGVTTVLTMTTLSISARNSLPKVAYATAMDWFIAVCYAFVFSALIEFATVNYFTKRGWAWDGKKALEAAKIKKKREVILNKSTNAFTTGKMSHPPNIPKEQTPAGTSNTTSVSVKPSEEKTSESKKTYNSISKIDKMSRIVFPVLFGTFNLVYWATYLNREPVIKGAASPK
The experiment can be described thus: Binding affinity for human recombinant gamma-aminobutyric-acid (GABA) A receptor alpha-5-beta-3-gamma-2. Format: protein-complex assay.

Experiment [2] addresses GABA-A receptor; alpha-6/beta-3/gamma-2 (Homo sapiens, UniProt P18507+P28472+Q16445). The experiment can be described thus: Binding affinity for human recombinant gamma-aminobutyric-acid (GABA) A receptor alpha-6-beta-3-gamma-2. Type of experiment: protein-complex assay. In outline: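 Ltk⁻ cells expressing human α6β3γ2 were harvested by scraping into PBS, centrifuged at 3000g and resuspended in 10 mM KH₂PO₄/100 mM KCl (pH 7.4). Incubation was 1 h at 4 °C with filter harvest and scintillation counting.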

For experiment [3], the target named is T2, GABA-A receptor; alpha-1/beta-3/gamma-2 (Homo sapiens, UniProt P14867+P18507+P28472).
T2 sequence (P14867 whole entry): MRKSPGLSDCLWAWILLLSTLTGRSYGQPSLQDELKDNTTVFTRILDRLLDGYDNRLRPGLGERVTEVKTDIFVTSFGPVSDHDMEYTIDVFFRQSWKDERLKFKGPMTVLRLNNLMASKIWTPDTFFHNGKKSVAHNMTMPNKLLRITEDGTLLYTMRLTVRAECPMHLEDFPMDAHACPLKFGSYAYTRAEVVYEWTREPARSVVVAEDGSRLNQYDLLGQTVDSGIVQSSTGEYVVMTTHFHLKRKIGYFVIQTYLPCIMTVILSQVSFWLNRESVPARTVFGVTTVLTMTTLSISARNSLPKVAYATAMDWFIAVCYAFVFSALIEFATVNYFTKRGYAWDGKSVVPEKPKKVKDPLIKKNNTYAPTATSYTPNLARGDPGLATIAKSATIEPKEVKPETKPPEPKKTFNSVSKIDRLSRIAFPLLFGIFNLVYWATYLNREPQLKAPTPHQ
T2 sequence (P18507 whole entry): T1 sequence (P18507 whole entry)
T2 sequence (P28472 whole entry): T1 sequence (P28472 whole entry)
The experiment can be described thus: Binding affinity for human recombinant gamma-aminobutyric-acid (GABA) A receptor alpha-1-beta-3-gamma-2. Format: protein-complex assay.

Experiment [4] addresses T3, GABA-A receptor; alpha-3/beta-3/gamma-2 (Homo sapiens, UniProt P18507+P28472+P34903).
T3 sequence (P18507 whole entry): T1 sequence (P18507 whole entry)
T3 sequence (P28472 whole entry): T1 sequence (P28472 whole entry)
T3 sequence (P34903 whole entry): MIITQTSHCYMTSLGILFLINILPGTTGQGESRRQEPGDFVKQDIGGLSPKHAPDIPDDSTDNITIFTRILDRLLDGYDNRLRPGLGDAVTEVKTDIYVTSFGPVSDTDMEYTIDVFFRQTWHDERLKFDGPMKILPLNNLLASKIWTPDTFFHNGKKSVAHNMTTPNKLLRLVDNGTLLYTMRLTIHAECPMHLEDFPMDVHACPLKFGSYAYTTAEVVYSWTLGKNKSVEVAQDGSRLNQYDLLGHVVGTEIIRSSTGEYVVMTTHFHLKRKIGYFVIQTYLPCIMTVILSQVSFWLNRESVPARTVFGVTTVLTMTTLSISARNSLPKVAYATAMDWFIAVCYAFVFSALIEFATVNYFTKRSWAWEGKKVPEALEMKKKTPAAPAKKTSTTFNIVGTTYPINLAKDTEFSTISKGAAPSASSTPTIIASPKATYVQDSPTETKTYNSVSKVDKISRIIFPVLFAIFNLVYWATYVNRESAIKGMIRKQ
The experiment can be described thus: Binding affinity for human recombinant gamma-aminobutyric-acid (GABA) A receptor alpha-3-beta-3-gamma-2. Format: protein-complex assay.

The nature of experiment [5]: Selectivity ratio of alpha1 beta-3 gamma2 GABA A / BzR and alpha5 beta-3 gamma2 GABA A / BzR.
Experiment [6] addresses T4, GABA-A receptor; alpha-2/beta-3/gamma-2 (Homo sapiens, UniProt P18507+P28472+P47869).
T4 sequence (P18507 whole entry): T1 sequence (P18507 whole entry)
T4 sequence (P28472 whole entry): T1 sequence (P28472 whole entry)
T4 sequence (P47869 whole entry): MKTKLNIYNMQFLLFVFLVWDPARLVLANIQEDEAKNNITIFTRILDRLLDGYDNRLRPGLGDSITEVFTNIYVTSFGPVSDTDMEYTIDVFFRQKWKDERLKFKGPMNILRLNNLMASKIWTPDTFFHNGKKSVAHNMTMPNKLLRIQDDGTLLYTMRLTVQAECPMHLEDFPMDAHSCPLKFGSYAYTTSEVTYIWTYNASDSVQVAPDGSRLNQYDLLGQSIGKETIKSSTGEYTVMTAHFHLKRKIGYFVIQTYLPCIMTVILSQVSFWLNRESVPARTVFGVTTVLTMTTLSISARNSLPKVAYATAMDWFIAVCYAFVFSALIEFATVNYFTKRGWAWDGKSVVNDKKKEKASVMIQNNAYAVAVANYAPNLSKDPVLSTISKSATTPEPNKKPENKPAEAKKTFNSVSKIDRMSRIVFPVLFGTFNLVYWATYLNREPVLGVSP
The experiment can be described thus: Binding affinity to human recombinant gamma-aminobutyric-acid (GABA) A receptor alpha-2-beta-3-gamma-2. Type of experiment: protein-complex assay.

Our source for the Ki and Ratio values is ChEMBL document CHEMBL1132940, “Pharmacophore/receptor models for GABA(A)/BzR subtypes (alpha1beta3gamma2, alpha5beta3gamma2, and alpha6beta3gamma2) via a comprehensive ligand-mapping approach” (J Med Chem, 2000).

GABA-A receptor; alpha-6/beta-3/gamma-2, sequence (Q16445 whole entry, one chain of several): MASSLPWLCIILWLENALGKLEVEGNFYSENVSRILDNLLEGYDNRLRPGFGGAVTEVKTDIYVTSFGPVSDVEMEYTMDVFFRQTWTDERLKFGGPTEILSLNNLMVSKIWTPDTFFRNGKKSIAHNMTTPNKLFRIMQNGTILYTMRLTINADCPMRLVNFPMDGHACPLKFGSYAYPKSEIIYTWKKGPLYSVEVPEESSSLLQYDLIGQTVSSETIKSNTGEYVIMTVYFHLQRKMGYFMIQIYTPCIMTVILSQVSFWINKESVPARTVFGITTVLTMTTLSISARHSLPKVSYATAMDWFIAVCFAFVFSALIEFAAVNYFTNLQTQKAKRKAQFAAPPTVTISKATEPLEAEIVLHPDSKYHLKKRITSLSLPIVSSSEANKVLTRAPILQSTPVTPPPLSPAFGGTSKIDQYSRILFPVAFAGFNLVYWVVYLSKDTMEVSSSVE

As for `COC(=O)c1cc2c3cc(SC#N)ccc3nc-2c[nH]1`, the inhibition constant (Ki) (in general, the dissociation constant of the complex between target and ligand, obtained from inhibition or displacement) in experiment [1] was 141 nM; in experiment [2], > 10000 nM; in experiment [3] it was 3.41 nM; in experiment [4], 30 nM.
Take `CN1C(=O)CN=C(c2ccccc2[N+](=O)[O-])c2cc([N+](=O)[O-])ccc21`: the Ki in experiment [1] was 7.7 nM; in experiment [2], > 10000 nM; in experiment [3], 0.49 nM; in experiment [4], 0.76 nM. Also, the Ratio in experiment [5] was 0.06.
As to `C#Cc1ccc(-n2[nH]c3c(cnc4ccccc43)c2=O)cc1`, the Ki in experiment [1] amounted to 0.17 nM; in experiment [3], 0.07 nM; in experiment [6], 0.03 nM; in experiment [4], 0.04 nM.
Regarding `[N-]=[N+]=Nc1ccc2c(c1)C(c1ccccc1N=[N+]=[N-])=NCC(=O)N2`, the Ki in experiment [1] is 1640 nM; in experiment [2], > 1000 nM; in experiment [3], 2160 nM; in experiment [4], 4620 nM. Besides, in experiment [5], the Ratio amounted to 1.32.
Taken in the same sequence, the figures for `CCOC(=O)c1ncn2c1[C@@H]1CCCN1C(=O)c1ccccc1-2` were 1.6 nM, > 300 nM, 7.3 nM, 7.1 nM and 4.6.
Regarding `N#CSc1ccc2[nH]c3cnc(SC#N)cc3c2c1`, the Ki in experiment [1] is 2910 nM; in experiment [2] it was > 5000 nM; in experiment [3], 13.6 nM; in experiment [6], 423 nM.
For `O=[N+]([O-])c1ccc2[nH]c3cnc([N+](=O)[O-])cc3c2c1`, in that order: 314 nM, > 50000 nM, 12.9 nM and 83.1 nM.
As to `COc1ccc(-n2nc3c4ccc(OC)cc4[nH]cc-3c2=O)cc1`, the Ki in experiment [1] was 0.52 nM; in experiment [2], 10 nM; in experiment [3] it was 0.34 nM; in experiment [4] it was 0.79 nM.
As to `CN1Cc2c(C(=O)OC(C)(C)C)ncn2-c2ccc(N=[N+]=[N-])cc2C1=O`, the results for the Ki in experiment [6] and in experiment [4] were 22.1 nM and 9.84 nM, respectively. Besides, the Ratio in experiment [5] worked out at 24.3.
With `COc1ccc(-n2nc3c4cc(Cl)ccc4[nH]cc-3c2=O)cc1`, the Ki is 0.32 nM in experiment [1], 1.9 nM in experiment [2], 0.2 nM in experiment [3] and 0.2 nM in experiment [4].
In the case of `CCOC(=O)c1ncn2c1CN(C)C(=O)c1cc(C#C[Si](C)(C)C)ccc1-2`, the Ratio in experiment [5] is 24.2.
In the case of `CCOC(=O)c1ncn2c1[C@@H]1CCCN1C(=O)c1cc(OC)ccc1-2`, the Ratio in experiment [5] turned out to be 108. Further, the Ki in experiment [4] was 24.5 nM.
Turning to `C#Cc1ccc2c(c1)C(=O)N1CCC[C@@H]1c1c(C(=O)OCC)ncn1-2`, the Ratio in experiment [5] was determined as 39.
In the case of `CCOC(=O)c1[nH]cc2nc3ccc(OCc4ccc5ccccc5c4)cc3c-2c1COC`, the Ki in experiment [1] is 323 nM; in experiment [2] it was > 1000 nM; in experiment [3], 15.4 nM; in experiment [4], 293 nM.
On to `CC#Cc1ccc2c(c1)C(=O)N(C)Cc1c(C(=O)OCC)ncn1-2`, for which, in experiment [5], the Ratio was found to be 6.
Still for that read-out and setting: the result for `CCOC(=O)c1ncn2c1CN(C)C(=O)c1cc(OCC)ccc1-2` reads 12.4.
In the case of `Cc1nnc2n1-c1ccc(Cl)cc1C(c1ccccc1Cl)=NC2` [TRIAZOLAM], the Ki in experiment [2] was > 10000 nM; in experiment [6], 0.59 nM.
As for `C#Cc1ccc2c(c1)C(=O)N1CCC[C@H]1c1c(-c3nc(C)no3)ncn1-2`, in experiment [5], the Ratio worked out at 24.
Same read-out and setting: the same measure for `C#Cc1ccc2c(c1)C(=O)N1CCC[C@H]1c1c(C(=O)OCC)ncn1-2`: 45; for `CCOC(=O)c1ncn2c1CN(C)C(=O)c1cc(C#N)ccc1-2`: 1.7.
Still for that read-out and setting: the same measure for `C#Cc1ccc2c(c1)C(=O)N(C)Cc1c(C(=O)OC(C)(C)C)ncn1-2`: 67.3.
Consider `O=C1CN=C(c2ccccc2[N+](=O)[O-])c2cc(Br)ccc2N1`, for which the Ki is 199 nM in experiment [1], > 3000 nM in experiment [2], 31 nM in experiment [6] and 52 nM in experiment [4]. Also, the Ratio in experiment [5] worked out at 0.08.
Regarding `CCOC(=O)c1ncn2c1[C@@H]1CCCN1C(=O)c1cc(Br)ccc1-2`, the Ratio in experiment [5] was found to be 49.
Still for that read-out and setting: the same measure for `CCOC(=O)c1ncn2c1CN(C)C(=O)c1cc(Br)ccc1-2`: 3.7.
